# Assay results reported in paper PMC4482135 (Organometallics, 2015).
# Several values for one entry are separate records, joined by “and”; a condition that tells them apart may be missing. Identical values can stand only once. Like-named read-outs stand apart in the source and are kept apart here.
# Assays:
# [1] = test system: MCF7 human breast carcinoma cells; test: In vitro growth inhibition; assay type: cell-based; conditions: read-out: IC50 values, MCF-7; 24 h drug exposure, 72 h recovery, SRB assay
# Outline: (§1)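 Cells seeded at 5000 per well and preincubated 48 h drug-free at 310 K. Media: RPMI-1640 (A2780), DMEM (A549, MCF7) or McCoy's 5A (HCT116), each with 10% FCS. Test compound stocks made in 5% DMSO with saline/medium 1:1, then serially diluted in medium. Exposure 24 h, PBS wash, then 72 h recovery. SRB absorbance read at 470 nm against untreated control. IC50 (50% growth inhibition) from duplicates of triplicates in two independent experiments.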
# [2] = test system: A549 human lung carcinoma cells; test: In vitro growth inhibition; assay type: cell-based; conditions: read-out: IC50 values, A549; 24 h drug exposure, 72 h recovery, SRB assay
# Outline: as §1
# [3] = test system: HCT116 human colon carcinoma cells; test: In vitro growth inhibition; assay type: cell-based; conditions: read-out: IC50 values, HCT-116; 24 h drug exposure, 72 h recovery, SRB assay
# Outline: as §1
# 9-ethylguanine (9-EtG) = test: Binding to nucleobase 9-ethylguanine by 1H NMR
# Outline: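 Test complex (ca. 500 μM) and 9-EtG (ca. 500 μM), about 1:1, in 26.7% MeOD-d4/73.3% D2O with 4 mM NaCl, so the complex is mainly the Ir–Cl form. Held at 310 K, pH* 7.4. 1H NMR (600 MHz) recorded 15 min and 24 h after nucleobase addition. Adduct percentage taken from 1H NMR peak integrations.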
# 9-methyladenine (9-MeA) = test: Binding to nucleobase 9-methyladenine by 1H NMR; conditions: co-incubation with equimolar 9-EtG and 9-MeA, 310 K, pH* 7.4
# Outline: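 Competition run: test complex (ca. 500 μM) with equimolar 9-EtG and 9-MeA in 26.7% MeOD-d4/73.3% D2O at 310 K, pH* 7.4. 1H NMR (600 MHz) recorded 15 min and 24 h after nucleobase addition. Percentage bound to each nucleobase calculated from 1H NMR peak integrations.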
# [4] = Relative hydrophobicity by RP-HPLC; assay type: physicochemical; conditions: C18, H2O/MeCN with 50 mM NaCl; longer tR = more hydrophobic
# Outline: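 RP-HPLC on C18 column (150 × 4.6 mm, 5 μm). A = H2O with 50 mM NaCl; B = H2O/MeCN 1:1 with 50 mM NaCl. Gradient starts at 20% B, reaches 100% B at 15 min, holds to 40 min, returns to 20% B by 42 min; run 57 min. Flow 1 mL min–1, detection 254 nm. Samples ca. 100 μM in 10% MeOH/90% H2O with 50 mM NaCl. tR from duplicates of triplicate runs.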
# [5] = Catalytic oxidation of NADH to NAD+ by UV-visible spectroscopy; conditions: complex 2.5 μM, NADH 69, 103, 146 μM, 310 K, pH 7.5
# Outline: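 Test complex fixed at 2.5 μM with NADH at 69, 103 or 146 μM, in 5 mM Na2HPO4/NaH2PO4 buffer pH 7.5 (0.5% MeOH/99.5% H2O), 310 K, 24 h. NADH loss followed by UV–vis at 339 nm (εNADH = 6220 cm–1 M–1). Rate constant k taken from first-order kinetic plots in [NADH].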
# [6] = test system: A2780 ovarian carcinoma cells; test: Cellular-iridium accumulation in A2780 cells by ICP-MS; assay type: cell-based, human; conditions: for cellular-Ir accumulation: 24 h exposure at equipotent (IC50) concentrations, no recovery, ICP-MS
# Outline: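 A2780 cells, 1.5 × 10^6 per well, preincubated 24 h drug-free at 310 K in humidified 5% CO2. Then 24 h exposure to test complex. Cells trypsinised, counted and pelleted; pellets digested overnight in 73% HNO3 at 353 K, then diluted to 5% HNO3. 193Ir measured by ICP-MS (no-gas mode, duplicate readings, 0–100 ppb calibration). Triplicates in two independent experiments.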
# [7] = test system: A2780 human ovarian cancer cells; test: Cellular-iridium distribution in A2780 cells; assay type: cell-based; conditions: IC50 concentrations
# [8] = test system: A2780 human ovarian carcinoma cells; test: In vitro growth inhibition; assay type: cell-based; conditions: read-out: IC50 values, A2780; 24 h drug exposure, 72 h recovery, SRB assay
# Outline: as §1
# [9] = test system: A2780 human ovarian carcinoma cells; conditions: read-out: IC50 values, A2780; previously reported complexes; ref [4b]; cited from earlier work
Compound,IC50 [1],IC50 [2],IC50 [3],tR by RP-HPLC (relative hydrophobicity) [4],cellular-Ir accumulation [6],IC50 [8],other results
"Cc1c(C)c(C)[c-](C)c1C.Fc1ccc[c-]c1-c1ccccn1.[Cl-].[Ir+3] [Complex 1, [(η^5-Cp*)Ir(2-(2′-fluorophenyl)pyridine)Cl]]",9.6 ± 0.4 µM,10.36 ± 0.07 µM,3.7 ± 0.3 µM,,,,
"Cc1c(C)c(C)[c-](C)c1C.Fc1ccc(-c2[c-]cccc2)nc1.[Cl-].[Ir+3] [Complex 4, [(η^5-Cp*)Ir(2-phenyl-5-fluoropyridine)Cl]]",,,,18.60 ± 0.02 min,11.1 ± 0.1 ng Ir × 10^6 A2780 cells,,"binding to 9-EtG in the presence of 4 mM NaCl (9-ethylguanine (9-EtG); 4 mM NaCl (Ir-Cl species), after 15 min): 100%; binding to 9-EtG in the presence of 4 mM NaCl (9-ethylguanine (9-EtG); 4 mM NaCl (Ir–Cl species), after 24 h, 310 K): 100%; binding to 9-MeA in the presence of 9-EtG (competitive binding) (9-methyladenine (9-MeA)): 5–10%; average rate constant k, first-order with respect to [NADH] [5]: 4.03 × 10^–4 min^–1; iridium in cell membrane and particulate fractions [7]: 17.9%; iridium in cytoskeletal fraction [7]: 6.1%; iridium in cytosol fraction [7]: 69.2%; iridium in nuclear fraction [7]: 6.7%"
"Cc1c(C)c(C)[c-](C)c1C.Oc1c[c-]c(-c2ccccn2)cc1.[Cl-].[Ir+3] [Complex 11, [(η^5-Cp*)Ir(2-(4′-hydroxyphenyl)pyridine)Cl]]",28.6 ± 0.9 µM,56.67 ± 0.04 µM,29.3 ± 0.8 µM,15.11 min and 15.1 min and 15.11 ± 0.03 min,1.58 ng Ir × 10^6 A2780 cells and 1.6 ng Ir × 10^6 A2780 cells and 1.6 ± 0.1 ng Ir × 10^6 A2780 cells,47.3 ± 0.1 µM,
"Cc1c(C)c(C)[c-](C)c1C.Oc1ccc(-c2[c-]cccc2)nc1.[Cl-].[Ir+3] [Complex 12, [(η^5-Cp*)Ir(2-phenyl-5-hydroxypyridine)Cl]]",,,,17.8 min and 17.8 ± 0.2 min,10.2 ng Ir × 10^6 A2780 cells and 10.2 ± 0.2 ng Ir × 10^6 A2780 cells,13.3 ± 0.88 µM,"fold cellular-iridium accumulation relative to isomer 11 ([6]; A2780 cells, IC50 concentrations): 6 times"
"Cc1c(-c2ccccc2)c(C)[c-](C)c1C.[Cl-].[Ir+3].[c-]1ccccc1-c1ccccn1 (stereo not shown) [Complex 17, [(η^5-Cp^xPh)Ir(2-phenylpyridine)Cl]]",,,,,,,IC50 [9]: 2.14 ± 0.5 µM
"N.N.[Cl][Pt][Cl] [cisplatin, reference compound]",7 ± 0.1 µM,3.5 ± 0.2 µM,5.2 ± 0.3 µM,,,1.2 ± 0.2 µM,
